Data reported in paper PMC5111764 (Journal of Clinical Pharmacology, 2016).
Where two headings read alike, the source gives them in different places.

Tests used:
[1] = type: in vivo; details: male, human, plasma, po
How it was run: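 In an alternating-panel design (panels A and B), each panel had 6 active and 2 placebo subjects. Single oral doses of 0.5–400 mg were given after an overnight fast, with at least 2 weeks of washout. Blood went into K2EDTA and was spun at 1000–1300g, 4–10°C, for 10 min, then stored at –20°C. Plasma was extracted liquid-liquid with a stable-isotope internal standard and assayed by LC/MS/MS with turbo ionspray (range 1.0–1000 ng/mL). Parameters came from individual concentration-time curves at actual sampling times.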

[2] = Study 1 panel C: effect of a high-fat breakfast on single-dose pharmacokinetics; type: in vivo, human; details: single dose 10 mg
How it was run: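 Panel C had 8 subjects, 6 on 10 mg test compound and 2 on placebo, in a 2-period fixed sequence. Dosing was fasted in period 1 and after a standard high-fat breakfast (55.6 g fat, 55 g carbohydrate, 31.1 g protein) in period 2. Washout was at least 2 weeks. Plasma was assayed by LC/MS/MS (LLOQ 1.0 ng/mL). Log-transformed parameters were compared fed/fasted as GMR with 90% CI.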

[3] = type: in vivo, human; details: for fe, fraction of dose excreted in urine: Day 15, 168-hour collection; for half-life / CL renal: male, human, oral; for half-life: plasma; for CL renal: urine and plasma
How it was run: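 Serial panels got 10, 25, 50 or 100 mg orally once weekly on days 1, 8 and 15, with 6 active and 2 placebo per panel. Plasma was assayed by LC/MS/MS (LLOQ 1.0 ng/mL). Urine was fortified with 0.2% Tween 20, protein-precipitated and assayed by LC/MS/MS (range 40.0–40,000 ng/mL). Ae is the sum of concentration × volume per interval, fe is Ae/dose and CLr is Ae/AUC. Accumulation is the day 15/day 1 GMR with 90% CI from a log-transformed mixed-effects model.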

plasma DPP-4 activity [4] = biological target: T1, plasma DPP-4 activity (Homo sapiens, UniProt P27487); assay: Study 1: inhibition of plasma DPP-4 activity after single doses; type: in vivo
How it was run: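 Healthy subjects got single oral doses of 0.5–400 mg or placebo. Blood went into EDTA tubes and was spun at 1700g for 10 min at 4°C, then stored at –20°C or below. Plasma was incubated with glycyl-prolyl-paranitroanilide, and absorbance increase at 390 nm was read from 4 to 14 min (LOQ 0.6 mOD/min). Inhibition is the % change from the period-1 predose baseline. The 168-h values came from a linear mixed-effects model (treatment fixed, subject random).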

plasma DPP-4 activity [5] = biological target: T1, plasma DPP-4 activity; assay: PK/PD Emax model of DPP-4 inhibition vs omarigliptin plasma concentration; type: in vivo
active GLP-1 = assay: Study 2: weighted average augmentation; type: in vivo, human; details: healthy subjects (abstract)
How it was run: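 Once-weekly oral dosing ran days 1, 8 and 15 against placebo. On day 15, standard meals were given at 4 and 10 h post-dose, with the 4-h sample drawn before the meal. Plasma active GLP-1 (7-36 and 7-37 amides) was measured by electrochemiluminescent immunoassay. Capture was with an antibody to amino acid 7, and detection with antibodies to the C-terminal residues 36/37. WAA was taken through 2 h after each meal and analysed by ANOVA versus placebo.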

[6] = PK/QTc relationship: linear mixed-effects model of QTcF vs plasma concentration; type: in vivo, human; details: Cmax of 10 μM
How it was run: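 In study 1, single rising oral doses ran from 0.5 to 400 mg under fasting. ECGs came from 5-lead cardiac telemetry and 12-lead recordings, paired with PK sampling. The averaged triplicate QTcF at each time point (dependent) was matched to plasma drug concentration (independent). These were fitted by a linear mixed-effects model with slope and intercept, and the slope was tested against zero. Prolongation was predicted from the fitted slope.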

[7] = Safety and tolerability in healthy subjects; type: in vivo, human; details: single and multiple doses
How it was run: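 Healthy adults got single rising oral doses or 3 once-weekly oral doses, versus placebo. Physical exams, vital signs and 12-lead ECGs (QTc, PR) were done before dosing, after dosing and at the poststudy visit. So were labs (hematology, serum chemistry including transaminases, urinalysis). Glucometer readings were taken often over 24 h after each single dose or the last multiple dose. Adverse experiences were graded for intensity, duration, seriousness, outcome and drug relation.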

[8] = rats and dogs; cited from earlier work
plasma DPP-4 activity [9] = details: lean mice, 0.3 mg/kg dose; cited from earlier work
[10] = ref unpublished data; cited from earlier work
[11] = ref unpublished data; cited from earlier work; remark: listed apart in the source

T1 sequence (P27487 39-766): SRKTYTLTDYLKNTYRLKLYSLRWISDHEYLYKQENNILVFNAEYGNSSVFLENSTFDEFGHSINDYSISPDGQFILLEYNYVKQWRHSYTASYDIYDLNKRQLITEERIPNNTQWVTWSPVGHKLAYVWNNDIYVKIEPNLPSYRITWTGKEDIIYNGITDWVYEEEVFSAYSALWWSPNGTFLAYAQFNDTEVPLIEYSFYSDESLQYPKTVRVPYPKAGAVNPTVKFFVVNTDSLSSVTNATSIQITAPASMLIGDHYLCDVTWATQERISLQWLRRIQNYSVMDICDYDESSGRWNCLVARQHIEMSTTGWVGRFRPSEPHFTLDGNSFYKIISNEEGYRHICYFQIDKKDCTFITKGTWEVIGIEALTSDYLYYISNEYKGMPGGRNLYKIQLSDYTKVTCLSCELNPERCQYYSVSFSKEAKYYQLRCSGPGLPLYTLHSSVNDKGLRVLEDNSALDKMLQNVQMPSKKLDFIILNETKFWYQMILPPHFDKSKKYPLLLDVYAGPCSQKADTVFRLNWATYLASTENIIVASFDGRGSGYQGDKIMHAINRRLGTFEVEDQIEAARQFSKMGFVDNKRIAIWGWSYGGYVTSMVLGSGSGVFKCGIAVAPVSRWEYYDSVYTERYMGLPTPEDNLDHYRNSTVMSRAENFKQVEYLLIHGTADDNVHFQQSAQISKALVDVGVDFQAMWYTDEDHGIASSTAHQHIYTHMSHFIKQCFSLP

- Tmax [1]: 0.75 to 4 h
- Cmax ([1]; 0.5 mg): 6.5 nM
- Tmax ([1]; 0.5 mg): 0.75 h
- AUC(0-inf) ([1]; 1.5 mg): 1.7 µM·h
- Cmax ([1]; 1.5 mg): 20.7 nM
- Tmax ([1]; 1.5 mg): 1 h
- AUC(0-inf) ([1]; 5 mg): 5.3 µM·h
- Cmax ([1]; 5 mg): 88.2 nM
- Tmax ([1]; 5 mg): 2 h
- AUC(0-inf) ([1]; 12.5 mg): 12 µM·h
- Cmax ([1]; 12.5 mg): 219 nM
- Tmax ([1]; 12.5 mg): 4 h
- AUC(0-inf) ([1]; 25 mg): 22.5 µM·h
- Cmax ([1]; 25 mg): 484 nM
- Tmax ([1]; 25 mg): 0.75 h
- AUC(0-inf) ([1]; 50 mg): 41.6 µM·h
- Cmax ([1]; 50 mg): 904 nM
- Tmax ([1]; 50 mg): 1.5 h
- AUC(0-inf) ([1]; 100 mg): 86.9 µM·h
- Cmax ([1]; 100 mg): 2210 nM
- Tmax ([1]; 100 mg): 0.75 h
- AUC(0-inf) ([1]; 200 mg): 162 µM·h
- Cmax ([1]; 200 mg): 3850 nM
- Tmax ([1]; 200 mg): 1.5 h
- AUC(0-inf) ([1]; 400 mg): 335 µM·h
- Cmax ([1]; 400 mg): 9290 nM
- Tmax ([1]; 400 mg): 1 h
- difference in overall absorption in the presence and absence of a high-fat breakfast [2]: No difference
- fe, fraction of dose excreted in urine ([3]; 10 mg once weekly): 70.1 (14.1) %
- fe, fraction of dose excreted in urine ([3]; 25 mg once weekly): 57.5 (15.7) %
- fe, fraction of dose excreted in urine ([3]; 50 mg once weekly): 73.6 (4.3) %
- fe, fraction of dose excreted in urine ([3]; 100 mg once weekly): 72.2 (7.7) %
- steady state achieved following the second dosing ([3]; all treatments 10 to 100 mg once weekly): more than 80%
- half-life ([3]; 10 mg): 83.2 h
- half-life ([3]; 25 mg): 66.7 h
- half-life ([3]; 50 mg): 48.3 h
- half-life ([3]; 100 mg): 41.7 h
- CL renal [3]: 26.7 to 35 mL/min
- CL renal ([3]; 10 mg): 33.3 mL/min
- CL renal ([3]; 25 mg): 26.7 mL/min
- CL renal ([3]; 50 mg): 31.7 mL/min
- CL renal ([3]; 100 mg): 35 mL/min
- percentage inhibition of DPP-4 activity 168 hours postdose (point estimate) (plasma DPP-4 activity [4]; single dose 0.5 mg): 32.2%
- percentage inhibition of DPP-4 activity 168 hours postdose (point estimate) (plasma DPP-4 activity [4]; single dose 400 mg): 96.7%
- Hill slope γ (plasma DPP-4 activity [5]; Emax model, single doses, SE 0.03): 1.1
- Emax (plasma DPP-4 activity [5]; read-out: Emax, maximum inhibition of plasma DPP-4 activity): 96.8%
SMILES: CS(=O)(=O)n1cc2c(n1)CN([C@H]1CO[C@H](c3cc(F)ccc3F)[C@@H](N)C1)C2 [omarigliptin]
- increase in weighted average postprandial active GLP-1 (active GLP-1): ~2 fold
- margin to the clinical dose of 25 mg [6]: ~20 fold
- tolerability ([7]; healthy adults): generally well tolerated
- clinical or laboratory adverse experiences of hypoglycemia [7]: no reports
- serious clinical or laboratory adverse experiences or discontinuation because of a clinical adverse experience [7]: No subject
- bioavailability [8]: nearly complete
- inhibition of plasma DPP-4 activity (plasma DPP-4 activity [9]): ~85%
- solubility [10]: high
- permeability [11]: high
